Assays:
Rattus norvegicus [1] = test: Antiinflammatory activity against carrageenan-induced paw edema in Wistar rat assessed as inhibition of hind paw edema at 12.5 mg/kg, po administered 1 hr prior to carrageenan challenge measured after 3 hrs relative to control; format: functional
In short: (§1)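 Wistar rats of either sex (250–300 g), fasted overnight, gavaged with compound in 0.5% methylcellulose. 1 h later, 0.1 mL 1% carrageenan injected subcutaneously into the plantar hind paw. Paw volume read by plethysmometer right after injection and 3 h later. Control edema set as 100, % inhibition from swelling difference. Groups of 8–10; Student's t-test.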

Rattus norvegicus [2] = test: Antiinflammatory activity against carrageenan-induced paw edema in Wistar rat assessed as inhibition of hind paw edema at 100 mg/kg, po administered 1 hr prior to carrageenan challenge measured after 3 hrs relative to control; format: functional; in short: as §1
Rattus norvegicus [3] = test: Antiinflammatory activity against carrageenan-induced paw edema in Wistar rat assessed as inhibition of hind paw edema at 6.25 mg/kg, po administered 1 hr prior to carrageenan challenge measured after 3 hrs relative to control; format: functional; in short: as §1
Mus musculus [4] = test: Analgesic activity in Swiss mouse assessed as inhibition of acetic acid-induced writhing response at 50 mg/kg, po administered 1 hr before acetic acid challenge measured for 30 mins relative to control; format: functional
In short: (§2)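 Mice of either sex (25–35 g), fasted overnight, dosed by oral gavage with test agent suspended in 0.5% methylcellulose; controls got vehicle alone. Each hind-limb full extension counted as a writhe over 30 min after the noxious agent. % inhibition from treated vs control writhing; groups of 8–10; Student's t-test. Dosing starts at 100 mg/kg, then halved stepwise.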

Rattus norvegicus [5] = test: Antiinflammatory activity against carrageenan-induced paw edema in Wistar rat assessed as inhibition of hind paw edema at 50 mg/kg, po administered 1 hr prior to carrageenan challenge measured after 3 hrs relative to control; format: functional; in short: as §1
Rattus norvegicus [6] = test: Antiinflammatory activity against carrageenan-induced paw edema in Wistar rat assessed as inhibition of hind paw edema at 25 mg/kg, po administered 1 hr prior to carrageenan challenge measured after 3 hrs relative to control; format: functional; in short: as §1
Mus musculus [7] = test: Analgesic activity in Swiss mouse assessed as inhibition of acetic acid-induced writhing response at 100 mg/kg, po administered 1 hr before acetic acid challenge measured for 30 mins relative to control; format: functional; in short: as §2
Rattus norvegicus [8] = test: Acute gastrolesivity in Wistar rat assessed as appearance of gastric damage at 200 mg/kg, po after 5 hrs; format: toxicity, organism-based, Stomach; set-up: dose 200 mg/kg, route oral; conditions: in vivo
In short: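 Wistar rats (250–300 g), either sex, fasted overnight; compound suspended in 0.5% methylcellulose, single oral gavage at 200 mg kg^-1 (1 mL 100 g^-1). Stomachs excised 5 h later, fixed in 2% formalin, opened along greater curvature, examined by stereomicroscope by blinded observer. Reported as number of animals with gastric damage over treated animals (eight per group).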

Mus musculus [9] = test: Sedative activity in Swiss mouse assessed as inhibition of spontaneous locomotor activity at 100 mg/kg, po dose measured for every 5 mins up to 90 mins; format: organism-based; set-up: dose 100 mg/kg, route oral
In short: (§3)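 Overnight-fasted mice given compound (0.5% methylcellulose) or vehicle by oral gavage, then housed singly in an activity cage. Locomotion auto-recorded in 5-min intervals for 90 min; pulses of the final 30 min scored. % inhibition versus controls; runs between 9.00 and 13.00; groups of 8–10; Student's t-test.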

Mus musculus [10] = test: Analgesic activity in Swiss mouse assessed as inhibition of acetic acid-induced writhing response at 12.5 mg/kg, po administered 1 hr before acetic acid challenge measured for 30 mins relative to control; format: functional; in short: as §2
Mus musculus [11] = test: Analgesic activity in Swiss mouse assessed as inhibition of acetic acid-induced writhing response at 25 mg/kg, po administered 1 hr before acetic acid challenge measured for 30 mins relative to control; format: functional; in short: as §2
Mus musculus [12] = test: Sedative activity in Swiss mouse assessed as inhibition of spontaneous locomotor activity at 50 mg/kg, po dose measured for every 5 mins up to 90 mins; format: organism-based; set-up: dose 50 mg/kg, route oral; in short: as §3

| SMILES | inhibition in vivo at 12.5 mg/kg (Rattus norvegicus [1]) [%] | inhibition in vivo at 100 mg/kg (Rattus norvegicus [2]) [%] | inhibition in vivo at 6.25 mg/kg (Rattus norvegicus [3]) [%] | inhibition in vivo at 50 mg/kg (Mus musculus [4]) [%] | inhibition in vivo at 50 mg/kg (Rattus norvegicus [5]) [%] | inhibition in vivo at 25 mg/kg (Rattus norvegicus [6]) [%] | inhibition in vivo at 100 mg/kg (Mus musculus [7]) [%] | Activity (Rattus norvegicus [8]) | inhibition at 100 mg/kg (Mus musculus [9]) [%] | inhibition in vivo at 12.5 mg/kg (Mus musculus [10]) [%] | inhibition in vivo at 25 mg/kg (Mus musculus [11]) [%] | inhibition at 50 mg/kg (Mus musculus [12]) [%] |
| --- | --- | --- | --- | --- | --- | --- | --- | --- | --- | --- | --- | --- |
| CCCN(C)c1c(C(=O)N(CC)CC)c2nnc(C(C)C)n2c2ncccc12 | 44 | 71 | 23 | 37 | 55 | 42 | 71 | Non-toxic | 62 |  |  |  |
| CCN(CC)C(=O)c1c(NCC(C)C)c2cccnc2n2ccnc12 |  | 0 |  | 48 |  |  | 71 | Non-toxic | 68 | 0 | 48 | 28 |
| CCN(CC)C(=O)c1c(N2CCN(Cc3ccccc3)CC2)c2cccnc2n2ccnc12 |  | 26 |  | 0 | 10 |  | 46 | Non-toxic | 42 |  |  |  |
| CCN(CC)C(=O)c1c(N2CCN(C)CC2)c2cccnc2n2c(N(C)C)cnc12 |  | 0 |  | 16 |  |  | 83 | Non-toxic | 44 |  |  | 30 |
| CCN1CCN(c2c(C(=O)N(CC)CC)c3nccn3c3ncccc23)CC1 |  | 5 |  | 30 |  |  | 80 | Non-toxic | 67 |  |  |  |
| CCOC(=O)c1cn2c(n1)c(C(=O)N(CC)CC)c(N1CCN(C)CC1)c1cccnc12 |  | 0 |  | 2 |  |  | 75 | Non-toxic | 0 |  |  |  |
| CCN(CC)C(=O)c1c(NC)c2cccnc2n2c(C)cnc12 |  | 38 |  | 0 | 20 |  | 73 | Non-toxic | 55 |  |  |  |
| CCNc1c(C(=O)N(CC)CC)c2nccn2c2ncccc12 | 0 | 29 |  | 2 | 26 | 25 | 60 | Non-toxic | 89 |  |  |  |
| CC(C)CNc1c(C(=O)N2CCN(C)CC2)c2nnc(C(C)C)n2c2ncccc12 |  | 0 |  | 29 |  |  | 48 | Non-toxic | 0 |  |  |  |
| CCN(CC)C(=O)c1c(N2CCN(Cc3ccccc3)CC2)c2cccnc2n2c(C)cnc12 |  | 0 |  |  |  |  | 17 |  |  |  |  |  |
| CCN(CC)C(=O)c1c(NCC(C)C)c2cccnc2n2c(C)cnc12 |  | 0 |  |  |  |  | 0 |  |  |  |  |  |
| CCN(CC)C(=O)c1c(N2CCN(C)CC2)c2cccnc2n2ccnc12 |  | 0 |  | 74 |  |  | 80 | Non-toxic | 77 | 32 | 56 | 41 |

Reference: ChEMBL document CHEMBL1156763, “1,8-Naphthyridines VIII. Novel 5-aminoimidazo[1,2-a] [1,8]naphthyridine-6-carboxamide and 5-amino[1,2,4]triazolo[4,3-a] [1,8]naphthyridine-6-carboxamide derivatives showing potent analgesic or anti-inflammatory activity, respectively, and completely devoid of acute gastrolesivity” (Eur J Med Chem, 2010)
